In ChEMBL document CHEMBL1944502, “Efficient synthesis and anti-enteroviral activity of 9-arylpurines” (Eur J Med Chem, 2012):

How the values were obtained:
[1] = Cytotoxicity against African green monkey Vero cells after 3 days by spectrophotometry based MTS/PMS assay; type: cell-based; details: chlorocebus sabaeus
How it was run: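 Uninfected Vero cultures were handled as in the antiviral set-up: serial compound dilutions for 3 days. Overall metabolism was read by MTS/PMS, and raw values were converted to % of controls. CC50 (50% inhibition of cell metabolism) was obtained by linear interpolation. Each experiment was repeated at least three times.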

[2] = system: Vero; experiment: Cytotoxicity against Coxsackievirus B3 Nancy infected African green monkey Vero cells assessed as change in cell morphology at EC50 after 3 days by microscopic analysis; type: cell-based; details: chlorocebus sabaeus, 72 h
How it was run: (§1)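 Infected, compound-treated wells were inspected microscopically after the 3-day antiviral incubation. The check looked for virus-induced CPE and for compound-induced alteration of cell morphology, compared with uninfected, untreated control cells.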

[3] = Antiviral activity against Coxsackievirus B3 Nancy infected in african green monkey Vero cells assessed as inhibition of virus-induced cell death after 3 days by spectrophotometry based MTS/PMS assay; type: functional, Coxsackievirus B3 (strain Nancy); details: Enterovirus B, 72 h
How it was run: (§2)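 Infected cells in 96-well plates received serial compound dilutions plus 100 CCID50 of virus. They were incubated 3 days, until full CPE appeared in untreated virus controls, at 37 °C (35 °C for rhinovirus 14). Viability was read by MTS/PMS at OD 498 nm and converted to % of controls. EC50 was obtained by linear interpolation. Runs were at least triplicate, with microscopic confirmation.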

[4] = system: Vero; experiment: Cytotoxicity against Coxsackievirus B4 E2 Edwards infected african green monkey Vero cells assessed as change in cell morphology at EC50 after 3 days by microscopic analysis; type: cell-based; details: chlorocebus sabaeus, 72 h; how it was run: as §1
[5] = Antiviral activity against Enterovirus 71 BRCR infected in human RD cells assessed as inhibition of virus-induced cell death after 3 days by spectrophotometry based MTS/PMS assay; type: functional, Human enterovirus 71 (strain BRCR); details: Enterovirus A, 72 h; how it was run: as §2
[6] = Antiviral activity against drug-resistant Coxsackievirus B3 Nancy infected in african green monkey Vero cells assessed as inhibition of virus-induced cell death after 3 days by spectrophotometry based MTS/PMS assay; type: functional, Coxsackievirus B3 (strain Nancy); details: Enterovirus B, 72 h
[7] = system: rhinovirus B14; experiment: Antiviral activity against Human rhinovirus 14 infected in human HeLa cells assessed as inhibition of virus-induced cytopathogenicity after 3 days by spectrophotometry based MTS/PMS assay; type: functional, organism-based; details: Rhinovirus B, 72 h; how it was run: as §2
[8] = system: Poliovirus 1; experiment: Antiviral activity against Poliovirus type 1 Sabin infected in BGM cells assessed as inhibition of virus-induced cell death after 3 days by spectrophotometry based MTS/PMS assay; type: functional; details: Enterovirus C, 72 h
[9] = system: Coxsackievirus B4; experiment: Antiviral activity against Coxsackievirus B4 E2 Edwards infected in african green monkey Vero cells assessed as inhibition of virus-induced cytopathogenicity after 3 days by spectrophotometry based MTS/PMS assay; type: functional, organism-based; details: Enterovirus B, 72 h; how it was run: as §2
[10] = Antiviral activity against Echovirus 11 Gregory infected in BGM cells assessed as inhibition of virus-induced cell death after 3 days by spectrophotometry based MTS/PMS assay; type: functional, Echovirus 11 (strain Gregory); details: Enterovirus B, 72 h; how it was run: as §2
[11] = Cytotoxicity against Echovirus 11 Gregory infected BGM cells assessed as change in cell morphology at EC50 after 3 days by microscopic analysis; type: cell-based; details: chlorocebus aethiops, 72 h; how it was run: as §1

SMILES | CC50 at 72 h [1] [µM] | Activity [2] | EC50 [3] [µM] | EC90 [3] [µM] | Activity [4] | EC50 [5] [µM] | EC50 [6] [µM] | EC50 [7] [µM] | EC50 [8] [µM] | EC50 [9] [µM] | EC50 [10] [µM] | Activity [11]
Cc1nc(Cl)c2ncn(-c3cccc(C(C)(C)O)c3)c2n1 | > 100 | Non-toxic |  |  |  |  |  |  |  |  |  | 
O=C1OCCN1c1cccc(-n2cnc3c(Cl)ncnc32)c1 | > 200 | Non-toxic | 33.7 | 47.5 |  |  |  |  |  |  |  | 
Cc1nc(Cl)c2ncn(-c3cccc(N(C)C)c3)c2n1 | > 100 | Non-toxic | 12 | 28 |  |  |  |  |  |  |  | 
CCN(CC)c1cccc(-n2cnc3c(Cl)nc(C)nc32)c1 | > 100 | Non-toxic | 10 | 15 |  |  |  |  |  |  |  | 
CC(=O)Nc1cccc(-n2cnc3c(Cl)nc(C)nc32)c1 | > 200 | Non-toxic | 11.8 | 17.5 |  |  |  |  |  |  |  | 
CC(=O)N(CC1CC1)c1cccc(-n2cnc3c(Cl)nc(C)nc32)c1 | > 200 | Non-toxic | 34.5 | 52.3 |  |  |  |  |  |  |  | 
Cc1nc(Cl)c2[nH]c(=O)n(-c3cccc(N4CCOC4=O)c3)c2n1 | > 200 | Non-toxic | 25.4 | 33.5 |  |  |  |  |  |  |  | 
Cc1nc(Cl)c2ncn(-c3ccc(N(C)C)cc3)c2n1 | > 100 | Non-toxic | 11 |  |  |  |  |  |  |  |  | 
CN(C)c1ccc(-n2cnc3c(Cl)ncnc32)cc1 | > 100 | Non-toxic | 6.3 |  |  |  |  |  |  |  |  | 
CN(C)c1cccc(-n2cnc3c(Cl)ncnc32)c1 | > 100 | Non-toxic | 3.8 | 5 | Non-toxic | > 100 | > 100 | > 100 | > 100 | 6.9 | 12.5 | 
Cc1nc(Cl)c2[nH]c(=O)n(-c3cccc(N(C)C)c3)c2n1 | > 100 | Non-toxic | 10 | 15 |  |  |  |  |  |  |  | 
CC(C)S(=O)(=O)n1c(N)nc2ccc(/C(=N/O)c3ccccc3)cc21 [ENVIROXIME] | > 100 | Non-toxic |  |  |  |  | 1.3 |  |  |  |  | 
Cc1nc(Cl)c2ncn(-c3cccc(N4CCOC4=O)c3)c2n1 | > 200 | Non-toxic | 10.6 | 15.6 |  |  |  |  |  |  |  | 
CN(C)c1cccc(-n2c(=O)[nH]c3c(Cl)ncnc32)c1 | > 100 | Non-toxic | 16 | 26 |  |  |  |  |  |  |  | 
CCN(C(C)=O)c1cccc(-n2cnc3c(Cl)nc(C)nc32)c1 | > 200 | Non-toxic | 6.1 | 10.9 |  |  |  |  |  |  |  | 
CCOC(=O)Oc1nc2c(Cl)nc(C)nc2n1-c1cccc(N(C)C)c1 | 131 | Non-toxic | 12.6 | 19.9 |  |  |  |  |  |  |  | 
Cc1nc(Cl)c2c(n1)n(-c1cccc(N(C)C)c1)c(=O)n2C | > 200 | Non-toxic | 11.3 | 18.2 |  |  |  |  |  |  |  | 
CC(=O)Nc1cccc(-n2cnc3c(Cl)ncnc32)c1 | > 174 |  | 18.5 | 24.2 | Non-toxic | > 174 | > 50 | > 100 | > 174 | 12.1 | 20.8 | Non-toxic
CCOc1ncnc2c1ncn2-c1cccc(NCCO)c1 | > 200 |  | > 200 | > 200 |  |  |  |  |  |  |  | 
Fc1cccc(F)c1[C@@H]1SCc2nc3cc(C(F)(F)F)ccc3n21 | > 100 | Non-toxic |  |  |  |  |  |  |  |  |  | 
CC(=O)N(C)c1cccc(-n2cnc3c(Cl)ncnc32)c1 | > 100 | Non-toxic | 7.8 |  |  |  |  |  |  |  |  | 
O=C1OCCN1c1cccc(-n2c(=O)[nH]c3c(Cl)ncnc32)c1 | > 200 | Non-toxic | 8.9 | 15.3 | Non-toxic | > 151 |  | > 100 | > 151 | 24.1 | 86.9 | 
Cc1nc(Cl)c2nc(OC(=O)Oc3ccccc3)n(-c3cccc(N(C)C)c3)c2n1 | 75.9 |  | 13.6 | 14.8 |  |  |  |  |  |  |  | 
CC(=O)c1cccc(-n2c(=O)[nH]c3c(Cl)nc(C)nc32)c1 | > 100 | Non-toxic |  |  |  |  |  |  |  |  |  | 
CC(=O)c1cccc(-n2cnc3c(Cl)ncnc32)c1 | > 100 | Non-toxic |  |  | Non-toxic |  | > 100 | > 100 | > 100 | 28.8 | 21.6 | 
CCN(CC)c1cccc(-n2cnc3c(Cl)ncnc32)c1 | > 100 | Non-toxic | 15 | 23 |  |  |  |  |  |  |  | 
CC(=O)N(C)c1cccc(-n2cnc3c(Cl)nc(C)nc32)c1 | 307 | Non-toxic | 6.1 | 8.3 | Non-toxic | > 158 | > 50 | > 100 | > 158 | 13 | 20 | Non-toxic
